NSD2 HMT inh – blocks human histone methyltransferase NSD2. NSD2 peptide methylation, AlphaScreen, 120 min. O96028. 310,000 tested, 0.54% active. inhibition, % at 12.5 µM. AID 743445; in the data active = inhibition above about 50%
SR-BI DiI inh – inhibitors of mouse SR-BI mediated HDL lipid uptake; Q61009; ldlA[mSR-BI] CHO cells, DiI-HDL uptake fluorescence, 3 h; inhibition, % at 12.5 µM; 320,000 tested, 0.96% active; AID 488896;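 active = mean replicate inhibition of at least 70% and a set share of replicates each scoring 70 or more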
SR-BI DiI-HDL act – SR-BI HDL lipid transfer activation; CHO ldlA[mSR-BI] cells, DiI-HDL uptake fluorescence, 3 h; 100 = double the neutral-control signal; activation, % at 12.5 µM; 320,000 tested, 0.096% active; AID 504775;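 active = mean replicate activation of at least 60% and every replicate at or above 60%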
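Assay system: LDL receptor-deficient CHO ldlA cells overexpressing murine SR-BI / Medium: BSA-supplemented, HEPES-buffered Ham's F12, pH 7.4 / Probe or stimulus: DiI-labelled HDL at 10 µg/mL final / Timing: compound with DiI-HDL co-incubation, 3 h at 37 °C / Technique: bottom-read cell fluorescence after medium removal, ex 550/em 595 nm / Measure: HDL uptake via cellular fluorescence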
XiGFP reactiv – activators of X-chromosome reactivation in mouse fibroblasts. XiGFP mouse fibroblasts, % GFP-positive cells imaging, 3 d; cells co-treated with 5-aza-dC sensitizer; scaled so ellipticine positive control = 100%. activation, % at 7.58 µM. 360,000 tested, 0.055% active;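 active = mean normalized replicate activation at least 10% and every replicate at or above 10%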
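Material: SV40-immortalized XiGFP fibroblast cells, line 68-5-11 | Buffer or medium: DMEM containing 5-aza-dC | Dosing: One concentration, pinned | Times: 3 d treatment, 15 min room-temperature fixation | Controls: Ellipticine 6 µM positive control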
HGIII-sPLA2 inh – Blocks human group III sPLA2 activity; QFRET BODIPY PC-A2 liposome hydrolysis, fluorescence; AID 743126; Q9NZ20; 370,000 tested, 0.56% active; inhibition, % at 12.2 µM;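 active = inhibition above mean plus 3 SD of compounds lying within the high and low control bounds, cut at about 19% in these data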
ARNT-TACC3 inh – ARNT/TACC3 interaction disruption; Q9Y6A5; AlphaScreen His-ARNT PAS-B/GST-TACC3 binding, luminescence; TACC3 fragment carries E629A point mutation; inhibition, % at 9.99 µM; 390,000 tested, 0.66% active; AID 623870;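 active = mean inhibition of replicates at least 50% and at least half of replicates each reaching 50%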
Numbers stand for hits; n = inactive; u = inconclusive; x = no result given. Compounds with a hit are over-represented: about 2% of the library has one in this group of screens.

SMILES | NSD2 HMT inh | SR-BI DiI inh | SR-BI DiI-HDL act | XiGFP reactiv | HGIII-sPLA2 inh | ARNT-TACC3 inh
CCOc1ccc(C(=O)Nc2cccc([N+](=O)[O-])c2)cc1Br | n | 72 | n | n | n | n
S=C(Nc1ccccc1Cl)N1CCCC(c2ccccc2)=N1 | n | n | n | n | n | n
Cc1ccc(Cl)cc1Nc1nc(-c2sc(NC(=O)c3ccco3)nc2C)cs1 | x | u | n | n | n | n
COCC(=O)N(C)C[C@H]1Oc2cc(C#CCC3CCCC3)ccc2S(=O)(=O)N([C@@H](C)CO)C[C@H]1C | x | x | x | n | x | n
COc1ccc(C(=O)N[C@H]2CC[C@@]34CCCN3C(=O)CCC[C@H]4[C@H]2C)cc1 | x | x | x | x | n | x
Nc1nonc1-n1nnc(C(=O)N/N=C/c2cc(Br)ccc2O)c1CNc1ccccc1 | x | n | n | n | n | n
Cc1cc(/C=N/NC(=O)c2cccc([N+](=O)[O-])c2)c(C)n1-c1ccc(Cl)cc1Cl | n | 89 | n | x | n | n
CCOC(=O)c1ccc(NC(=O)c2ccc(OC(C)C)c(OC)c2)cc1 | n | 92 | n | n | n | n
CCOc1ccccc1Nc1nnc(SCC(=O)Nc2nc(-c3ccc(OC)cc3)cs2)s1 | n | 76 | n | n | n | n
COc1ccc2c(c1)C(=O)N1[C@H]3c4cc(Cl)ccc4OC[C@@H]3[C@H](c3ccccc3)[C@]1(C)C(=O)N2 | x | n | n | n | n | n
COc1ccc(Nc2nc(-c3cccs3)cs2)cc1 | x | x | x | x | n | x
COc1ccc(C(=O)NN)cc1COc1ccc(Br)cc1 | n | 97.4 | n | x | n | n
Cc1ccc(-c2nc(N/N=C/c3ccccc3[N+](=O)[O-])c3ccccc3n2)cc1 | n | 87.3 | n | x | n | n
CCc1oc(C(=O)OC)cc1CSC(=N)N | x | x | x | n | n | n
Cc1nc2sc(C#N)c(N)c2c2c1CCCC2 | n | n | n | x | n | n
COc1ccc(NC(=O)Nc2ccc3c(c2)C(=O)N([C@H](C)CO)C[C@H](C)[C@@H](CN(C)S(=O)(=O)c2ccccc2)OCCCC[C@@H](C)O3)cc1 | x | x | x | n | x | n
COc1cc(C(=O)NCc2ccccc2)ccc1OC(F)F | n | n | n | n | n | n
CC(C)OC(=O)CSc1nnc(-c2ccccn2)n1N | n | x | x | n | n | x
COc1ccc(/C=C/C(=O)c2ccc([N+](=O)[O-])o2)cc1OC | x | x | x | 14 | n | x
COc1ccc(OC)c(/C=C/C(=O)Nc2cccc(S(=O)(=O)N3CCCC3)c2)c1 | n | 87.1 | n | n | n | n
Oc1cc(Nc2cccnc2)cc2cccnc12 | x | n | n | n | n | 58
CCOc1ccc(NCc2nnc(SCC(=O)Nc3nc(-c4ccccc4)cs3)n2-c2ccccc2)cc1 | n | 75 | n | n | n | n
O=C(NNC(=O)c1cc2ccccc2o1)c1ccc(F)cc1 | n | n | n | n | n | n
COc1cc(/C=N/n2c(-c3ccc4c(c3)NC(=O)CO4)csc2=Nc2cccc(C)c2)ccc1O | n | 83 | n | n | n | n
O=C(N/N=C/c1c(O)ccc2ccccc12)c1ccc[n+](CCO)c1 | n | n | n | n | n | 64
SMILES | NSD2 HMT inh | SR-BI DiI inh | SR-BI DiI-HDL act | XiGFP reactiv | HGIII-sPLA2 inh | ARNT-TACC3 inh
CC(=O)c1c(C(C)=O)c(C)n(-c2nc(-c3ccc(C)c(C)c3)c(C)s2)c1C | n | 76.4 | n | x | n | n
CCCOc1ccc(-c2c(C(=O)N/N=C/c3ccc(C)cc3)nnn2-c2nonc2N)cc1 | n | x | x | n | n | x
C=CC[C@H]1C=C[C@@H](C(C(=O)OC)C(=O)OC)CN1C(C)=O | x | n | n | n | n | 57
COC(=O)c1ccc(NC(=O)NCCCl)cc1 | n | n | n | n | n | n
COc1ccc(OCC(=O)Nc2ccc(N3CCN(C(=O)c4ccccc4C)CC3)cc2)cc1 | n | 77 | n | n | n | n
COc1cccc(/C=N/NC(=O)CNC(=O)c2ccco2)c1O | x | x | x | n | n | 36
Cc1cc(C(=O)Nc2cccc3c2O[C@H](CN(C)S(=O)(=O)c2ccccc2)[C@@H](C)CN([C@@H](C)CO)C3=O)n(C)n1 | x | x | x | n | x | n
O=C(NCC[C@H]1CC[C@@H](NS(=O)(=O)Cc2ccccc2)[C@H](CO)O1)C1CCCCC1 | x | x | x | n | x | n
